# Assay results reported in ChEMBL document CHEMBL4043093, “2-Oxo-3, 4-dihydropyrimido[4, 5-d]pyrimidinyl derivatives as new irreversible pan fibroblast growth factor receptor (FGFR) inhibitors” (Eur J Med Chem, 2017).
# Tests used:
# [1] = tested on: Tyrosine-protein kinase ABL1 (Homo sapiens), P00519 [F317L]; test: Inhibition of human phosphorylated ABL1 F317L mutant (S229 to K512 residues) expressed in HEK293 cells assessed as residual activity at 1000 nM after 30 mins by Kinomescan method relative to control; assay type: cell-based
# Sequence of Tyrosine-protein kinase ABL1 (Homo sapiens), P00519 [F317L] (P00519 whole entry F317L, the tested form may be a part): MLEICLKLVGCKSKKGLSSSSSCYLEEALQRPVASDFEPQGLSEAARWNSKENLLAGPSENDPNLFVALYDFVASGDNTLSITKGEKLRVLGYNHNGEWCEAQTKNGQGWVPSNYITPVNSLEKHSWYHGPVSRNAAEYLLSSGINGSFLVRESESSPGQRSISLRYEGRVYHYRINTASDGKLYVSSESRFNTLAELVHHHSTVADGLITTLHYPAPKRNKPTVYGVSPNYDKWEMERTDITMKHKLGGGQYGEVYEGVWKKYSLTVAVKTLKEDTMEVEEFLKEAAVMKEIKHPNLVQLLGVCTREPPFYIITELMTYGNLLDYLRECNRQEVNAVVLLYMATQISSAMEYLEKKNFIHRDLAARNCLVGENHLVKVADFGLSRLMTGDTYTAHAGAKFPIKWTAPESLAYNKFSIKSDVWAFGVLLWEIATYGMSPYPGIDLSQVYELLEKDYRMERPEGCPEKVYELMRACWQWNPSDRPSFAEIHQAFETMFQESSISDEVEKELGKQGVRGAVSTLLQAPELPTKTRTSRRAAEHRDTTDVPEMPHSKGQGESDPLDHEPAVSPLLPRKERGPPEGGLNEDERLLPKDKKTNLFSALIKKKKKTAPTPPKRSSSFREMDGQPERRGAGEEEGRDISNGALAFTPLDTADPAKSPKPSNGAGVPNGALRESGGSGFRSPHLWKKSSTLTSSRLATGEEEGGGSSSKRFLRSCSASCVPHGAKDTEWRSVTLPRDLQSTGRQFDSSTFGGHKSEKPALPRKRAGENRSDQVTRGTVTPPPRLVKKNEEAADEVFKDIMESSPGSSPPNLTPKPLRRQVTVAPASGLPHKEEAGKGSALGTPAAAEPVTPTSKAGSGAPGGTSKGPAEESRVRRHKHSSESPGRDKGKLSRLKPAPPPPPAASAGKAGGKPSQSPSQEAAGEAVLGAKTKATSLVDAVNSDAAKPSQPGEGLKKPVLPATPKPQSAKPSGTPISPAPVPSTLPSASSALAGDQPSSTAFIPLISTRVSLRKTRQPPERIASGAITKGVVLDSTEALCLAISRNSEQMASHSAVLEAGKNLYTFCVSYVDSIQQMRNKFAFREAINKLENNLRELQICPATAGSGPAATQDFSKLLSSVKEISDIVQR
# Summary of the method: (§1)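 Single-point screen at a fixed 1 µM, run within a 456-kinase DiscoveRx KINOMEscan panel. Each kinase's read-out is Percent Control, i.e. signal relative to a control without compound. Hits were scored by a Percent Control < 35 cut-off, and an S(35) selectivity score was calculated across the non-mutant kinases.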
# [2] = biological target: Serine/threonine-protein kinase 4 (Homo sapiens) (UniProt Q13043); test: Inhibition of wild-type human full length MST1 (M1 to F487 residues) expressed in Escherichia coli BL21 assessed as residual activity at 1000 nM after 30 mins by Kinomescan method relative to control
# Summary of the method: (§2)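 Single-concentration screen at 1 µM across a 456-kinase KINOMEscan panel. The read-out is Percent Control for each kinase.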
# [3] = biological target: Cyclin-dependent kinase 8 (Homo sapiens) (UniProt P49336); test: Inhibition of wild-type human partial length CDK8 (M1 to T360 residues) expressed in Escherichia coli BL21 assessed as residual activity at 1000 nM after 30 mins by Kinomescan method relative to control
# [4] = biological target: Serine/threonine-protein kinase ULK3 (Homo sapiens) (UniProt Q6PHR2); test: Inhibition of wild-type human partial length ULK3 (M1 to Q290 residues) expressed in HEK293 cells assessed as residual activity at 1000 nM after 30 mins by Kinomescan method relative to control; assay type: cell-based
# Sequence of Serine/threonine-protein kinase ULK3 (Homo sapiens) (Q6PHR2 whole entry, the tested form may be a part): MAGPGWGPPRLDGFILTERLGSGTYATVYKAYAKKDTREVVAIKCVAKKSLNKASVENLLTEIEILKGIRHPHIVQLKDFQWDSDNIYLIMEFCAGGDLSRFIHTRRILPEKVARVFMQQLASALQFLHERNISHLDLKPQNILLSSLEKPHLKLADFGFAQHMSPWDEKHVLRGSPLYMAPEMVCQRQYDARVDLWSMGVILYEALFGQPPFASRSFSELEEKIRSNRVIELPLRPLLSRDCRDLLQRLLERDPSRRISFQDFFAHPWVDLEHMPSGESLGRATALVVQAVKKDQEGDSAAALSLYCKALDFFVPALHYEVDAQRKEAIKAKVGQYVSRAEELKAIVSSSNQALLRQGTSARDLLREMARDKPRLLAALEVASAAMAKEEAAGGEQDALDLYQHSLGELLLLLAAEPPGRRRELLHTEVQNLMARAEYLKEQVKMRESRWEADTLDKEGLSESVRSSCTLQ
# [5] = biological target: Serine/threonine-protein kinase haspin (Homo sapiens) (UniProt Q8TF76); test: Inhibition of wild-type human partial length HASPIN (I452 to K798 residues) expressed in HEK293 cells assessed as residual activity at 1000 nM after 30 mins by Kinomescan method relative to control; assay type: cell-based
# [6] = biological target: Phosphatidylinositol 4,5-bisphosphate 3-kinase catalytic subunit gamma isoform (Homo sapiens) (UniProt P48736); test: Inhibition of wild-type human partial length PIK3CG (S144 to A1102 residues) expressed in HEK293 cells assessed as residual activity at 1000 nM after 30 mins by Kinomescan method relative to control; assay type: cell-based
# [7] = biological target: Cyclin-dependent kinase 9 (Homo sapiens) (UniProt P50750); test: Inhibition of wild-type human full length CDK9 (M1 to F372 residues) expressed in Escherichia coli BL21 assessed as residual activity at 1000 nM after 30 mins by Kinomescan method relative to control; summary of the method: as §1
# [8] = biological target: Beta-adrenergic receptor kinase 1 (Homo sapiens) (UniProt P25098); test: Inhibition of wild-type human full length GRK2 (M1 to L689 residues) expressed in HEK293 cells assessed as residual activity at 1000 nM after 30 mins by Kinomescan method relative to control; assay type: cell-based; summary of the method: as §2
# [9] = biological target: Mitogen-activated protein kinase 6 (Homo sapiens) (UniProt Q16659); test: Inhibition of wild-type human partial length ERK3 (M1 to P413 residues) expressed in Escherichia coli BL21 assessed as residual activity at 1000 nM after 30 mins by Kinomescan method relative to control
# [10] = biological target: Tyrosine-protein kinase CSK (Homo sapiens) (UniProt P41240); test: Inhibition of wild-type human full length CSK (M1 to L450 residues) expressed in Escherichia coli BL21 assessed as residual activity at 1000 nM after 30 mins by Kinomescan method relative to control; summary of the method: as §1
# [11] = biological target: Mitogen-activated protein kinase kinase kinase 2 (Homo sapiens) (UniProt Q9Y2U5); test: Inhibition of wild-type human partial length MAP3K2 (S315 to H619 residues) expressed in HEK293 cells assessed as residual activity at 1000 nM after 30 mins by Kinomescan method relative to control; assay type: cell-based
# [12] = biological target: BMP-2-inducible protein kinase (Homo sapiens) (UniProt Q9NSY1); test: Inhibition of wild-type human partial length BIKE (S34 to N329 residues) expressed in Escherichia coli BL21 assessed as residual activity at 1000 nM after 30 mins by Kinomescan method relative to control
# [13] = biological target: Ephrin type-A receptor 8 (Homo sapiens) (UniProt P29322); test: Inhibition of wild-type human partial length EPHA8 (Q608 to C920 residues) expressed in Escherichia coli BL21 assessed as residual activity at 1000 nM after 30 mins by Kinomescan method relative to control
# Sequence of Ephrin type-A receptor 8 (Homo sapiens) (P29322 whole entry, the tested form may be a part): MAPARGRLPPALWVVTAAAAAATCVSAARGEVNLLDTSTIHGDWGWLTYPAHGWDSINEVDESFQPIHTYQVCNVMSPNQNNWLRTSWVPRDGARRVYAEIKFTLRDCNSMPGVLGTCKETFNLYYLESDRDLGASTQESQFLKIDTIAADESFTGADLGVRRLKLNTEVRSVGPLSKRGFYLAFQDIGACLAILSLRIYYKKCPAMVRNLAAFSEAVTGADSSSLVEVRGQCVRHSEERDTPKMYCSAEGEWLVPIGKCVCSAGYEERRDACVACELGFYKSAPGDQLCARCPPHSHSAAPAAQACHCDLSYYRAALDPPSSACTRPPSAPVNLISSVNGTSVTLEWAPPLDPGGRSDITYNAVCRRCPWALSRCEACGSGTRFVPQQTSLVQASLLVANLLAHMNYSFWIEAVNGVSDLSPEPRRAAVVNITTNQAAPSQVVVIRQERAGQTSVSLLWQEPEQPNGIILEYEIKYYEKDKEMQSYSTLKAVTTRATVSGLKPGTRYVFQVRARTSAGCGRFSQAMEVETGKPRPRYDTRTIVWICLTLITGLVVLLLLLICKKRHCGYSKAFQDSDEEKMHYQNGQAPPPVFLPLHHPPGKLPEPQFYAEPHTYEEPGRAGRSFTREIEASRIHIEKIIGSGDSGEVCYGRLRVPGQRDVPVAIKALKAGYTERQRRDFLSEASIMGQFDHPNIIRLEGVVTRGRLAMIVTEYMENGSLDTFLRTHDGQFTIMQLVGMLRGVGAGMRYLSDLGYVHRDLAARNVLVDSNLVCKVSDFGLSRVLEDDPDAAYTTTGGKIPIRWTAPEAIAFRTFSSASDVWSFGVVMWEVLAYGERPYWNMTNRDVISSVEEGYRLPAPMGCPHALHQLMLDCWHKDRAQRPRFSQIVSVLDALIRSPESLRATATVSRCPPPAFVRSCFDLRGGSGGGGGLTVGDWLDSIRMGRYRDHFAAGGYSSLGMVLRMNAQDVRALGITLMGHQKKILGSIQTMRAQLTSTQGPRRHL
# [14] = biological target: Tyrosine-protein kinase JAK1 (Homo sapiens) (UniProt P23458); test: Inhibition of wild-type human partial length JAK1 JH2 pseudokinase domain (R537 to D855 residues) expressed in HEK293 cells assessed as residual activity at 1000 nM after 30 mins by Kinomescan method relative to control; assay type: cell-based
# [15] = biological target: Serine/threonine-protein kinase Chk2 (Homo sapiens) (UniProt O96017); test: Inhibition of wild-type human partial length CHEK2 (S253 to E574 residues) expressed in Escherichia coli BL21 assessed as residual activity at 1000 nM after 30 mins by Kinomescan method relative to control
# Sequence of Serine/threonine-protein kinase Chk2 (Homo sapiens) (O96017 whole entry, the tested form may be a part): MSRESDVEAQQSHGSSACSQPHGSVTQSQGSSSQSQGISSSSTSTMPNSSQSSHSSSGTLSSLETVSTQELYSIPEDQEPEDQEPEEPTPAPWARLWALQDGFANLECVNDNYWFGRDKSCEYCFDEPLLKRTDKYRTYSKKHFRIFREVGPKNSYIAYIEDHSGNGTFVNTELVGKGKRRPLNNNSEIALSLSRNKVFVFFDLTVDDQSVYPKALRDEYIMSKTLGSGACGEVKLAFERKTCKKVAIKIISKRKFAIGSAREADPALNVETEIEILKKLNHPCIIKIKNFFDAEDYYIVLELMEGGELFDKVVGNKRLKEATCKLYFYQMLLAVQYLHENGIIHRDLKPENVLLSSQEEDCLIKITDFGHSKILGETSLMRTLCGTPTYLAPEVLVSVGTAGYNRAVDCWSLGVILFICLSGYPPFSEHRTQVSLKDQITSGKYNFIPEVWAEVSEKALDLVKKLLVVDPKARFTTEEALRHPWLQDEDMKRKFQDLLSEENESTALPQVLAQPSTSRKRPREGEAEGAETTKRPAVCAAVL
# [16] = biological target: Serine/threonine-protein kinase Nek6 (Homo sapiens) (UniProt Q9HC98); test: Inhibition of wild-type human full length NEK6 (M8 to T313 residues) expressed in Escherichia coli BL21 assessed as residual activity at 1000 nM after 30 mins by Kinomescan method relative to control; summary of the method: as §2
# Sequence of Serine/threonine-protein kinase Nek6 (Homo sapiens) (Q9HC98 whole entry, the tested form may be a part): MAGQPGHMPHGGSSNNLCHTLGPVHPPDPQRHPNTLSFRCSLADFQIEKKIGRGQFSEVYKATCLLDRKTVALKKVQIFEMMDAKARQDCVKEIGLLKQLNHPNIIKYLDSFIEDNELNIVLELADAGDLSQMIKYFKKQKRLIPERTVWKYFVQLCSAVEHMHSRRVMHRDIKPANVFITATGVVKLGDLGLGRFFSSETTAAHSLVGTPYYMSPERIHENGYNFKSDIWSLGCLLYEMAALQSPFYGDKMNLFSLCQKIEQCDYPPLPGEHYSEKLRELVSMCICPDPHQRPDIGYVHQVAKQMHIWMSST
# [17] = biological target: MAP/microtubule affinity-regulating kinase 4 (Homo sapiens) (UniProt Q96L34); test: Inhibition of wild-type human partial length MARK4 (K29 to G340 residues) expressed in Escherichia coli BL21 assessed as residual activity at 1000 nM after 30 mins by Kinomescan method relative to control
# [18] = biological target: Serine/threonine-protein kinase MRCK alpha (Homo sapiens) (UniProt Q5VT25); test: Inhibition of wild-type human partial length MRCKA (L57 to V418 residues) expressed in Escherichia coli BL21 assessed as residual activity at 1000 nM after 30 mins by Kinomescan method relative to control
# [19] = biological target: Serine/threonine-protein kinase BRSK2 (Homo sapiens) (UniProt Q8IWQ3); test: Inhibition of wild-type human full length BRSK2 (M1 to L674 residues) expressed in Escherichia coli BL21 assessed as residual activity at 1000 nM after 30 mins by Kinomescan method relative to control; summary of the method: as §1
# Sequence of Serine/threonine-protein kinase BRSK2 (Homo sapiens) (Q8IWQ3 whole entry, the tested form may be a part): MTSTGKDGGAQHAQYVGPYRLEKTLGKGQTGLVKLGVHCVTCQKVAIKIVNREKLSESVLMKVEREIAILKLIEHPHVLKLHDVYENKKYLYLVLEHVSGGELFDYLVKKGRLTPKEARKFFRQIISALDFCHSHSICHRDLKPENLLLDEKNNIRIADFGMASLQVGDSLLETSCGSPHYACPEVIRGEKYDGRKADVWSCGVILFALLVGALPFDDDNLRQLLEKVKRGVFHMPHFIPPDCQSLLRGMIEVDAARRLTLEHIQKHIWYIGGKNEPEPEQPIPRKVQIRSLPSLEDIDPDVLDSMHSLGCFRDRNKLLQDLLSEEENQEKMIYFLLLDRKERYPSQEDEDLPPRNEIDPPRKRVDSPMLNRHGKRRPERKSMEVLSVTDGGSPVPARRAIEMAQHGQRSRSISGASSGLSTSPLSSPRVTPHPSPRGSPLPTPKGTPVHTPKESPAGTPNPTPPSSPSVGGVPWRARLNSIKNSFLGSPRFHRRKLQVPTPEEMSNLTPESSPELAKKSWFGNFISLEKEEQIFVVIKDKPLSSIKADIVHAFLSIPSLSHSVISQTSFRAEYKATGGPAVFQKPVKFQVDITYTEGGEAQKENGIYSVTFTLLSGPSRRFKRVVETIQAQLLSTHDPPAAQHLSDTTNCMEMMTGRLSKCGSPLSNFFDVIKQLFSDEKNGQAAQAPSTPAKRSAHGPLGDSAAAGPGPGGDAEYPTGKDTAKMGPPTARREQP
# [20] = biological target: Serine/threonine-protein kinase TAO1 (Homo sapiens) (UniProt Q7L7X3); test: Inhibition of wild-type human partial length TAOK1 (M1 to A320 residues) expressed in HEK293 cells assessed as residual activity at 1000 nM after 30 mins by Kinomescan method relative to control; assay type: cell-based
# [21] = biological target: NT-3 growth factor receptor (Homo sapiens) (UniProt Q16288); test: Inhibition of wild-type human partial length TRKC (Q531 to G825 residues) expressed in HEK293 cells assessed as residual activity at 1000 nM after 30 mins by Kinomescan method relative to control; assay type: cell-based
# [22] = biological target: Mitogen-activated protein kinase kinase kinase kinase 1 (Homo sapiens) (UniProt Q92918); test: Inhibition of wild-type human full length HPK1 (M1 to R799 residues) expressed in Escherichia coli BL21 assessed as residual activity at 1000 nM after 30 mins by Kinomescan method relative to control; summary of the method: as §2
# Sequence of Mitogen-activated protein kinase kinase kinase kinase 1 (Homo sapiens) (Q92918 whole entry, looked up, the tested form may be a part): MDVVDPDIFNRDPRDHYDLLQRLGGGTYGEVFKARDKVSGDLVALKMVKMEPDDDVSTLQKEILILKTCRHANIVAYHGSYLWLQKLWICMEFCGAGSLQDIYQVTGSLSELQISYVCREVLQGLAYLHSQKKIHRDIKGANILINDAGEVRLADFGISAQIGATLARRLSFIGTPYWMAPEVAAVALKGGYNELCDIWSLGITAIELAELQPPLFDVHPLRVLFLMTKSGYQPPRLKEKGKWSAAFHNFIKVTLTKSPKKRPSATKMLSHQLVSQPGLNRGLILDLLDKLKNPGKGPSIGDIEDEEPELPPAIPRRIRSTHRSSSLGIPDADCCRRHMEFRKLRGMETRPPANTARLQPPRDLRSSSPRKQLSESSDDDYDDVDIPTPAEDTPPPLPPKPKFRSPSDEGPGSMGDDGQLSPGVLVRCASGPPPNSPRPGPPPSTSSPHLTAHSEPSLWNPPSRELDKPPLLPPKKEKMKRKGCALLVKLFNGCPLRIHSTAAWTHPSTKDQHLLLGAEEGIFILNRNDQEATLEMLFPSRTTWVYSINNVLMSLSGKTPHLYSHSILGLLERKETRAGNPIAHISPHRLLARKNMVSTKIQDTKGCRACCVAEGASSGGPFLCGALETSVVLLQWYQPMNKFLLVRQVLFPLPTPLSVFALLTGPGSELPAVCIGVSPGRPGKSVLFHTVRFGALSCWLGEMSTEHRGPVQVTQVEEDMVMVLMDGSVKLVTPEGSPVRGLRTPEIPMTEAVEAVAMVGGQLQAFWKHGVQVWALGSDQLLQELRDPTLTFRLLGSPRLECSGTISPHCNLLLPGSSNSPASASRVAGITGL
compound,measurement,setting,value
COc1cc(OC)c(Cl)c(N2Cc3cnc(Nc4ccc(F)cc4)nc3N(C3CCN(C(=O)/C=C/CN(C)C)CC3)C2=O)c1Cl,Activity,[1],64%
same,Activity,[2],81%
same,Activity,[3],85%
same,Activity,[4],99%
same,Activity,[5],61%
same,Activity,[6],100%
same,Activity,[7],97%
same,Activity,[8],87%
same,Activity,[9],100%
same,Activity,[10],100%
same,Activity,[11],0.8%
same,Activity,[12],100%
same,Activity,[13],100%
same,Activity,[14],97%
same,Activity,[15],100%
same,Activity,[16],100%
same,Activity,[17],87%
same,Activity,[18],98%
same,Activity,[19],99%
same,Activity,[20],13%
same,Activity,[21],100%
same,Activity,[22],32%
